Laboratory results taken from ChEMBL document CHEMBL1806460, “Synthesis of rotenoid derivatives with cytotoxic and topoisomerase II inhibitory activities” (Bioorg Med Chem Lett, 2011).

Tests used:
[1] = Cytotoxicity against human ChaGo cells after 3 days by MTT assay; format: functional, cell-based; settings: 72 h
Method in brief: (§1)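 Cells were cultured per supplier instructions at 2–4 × 10⁴ cells/well in medium with 10% (v/v) FBS, overnight at 37 °C under 5% CO₂. Compounds were then added, and after 3 days MTT was added to 0.5 mg/mL final for 4 h. Medium was replaced for solubilization with glycine pH 10.5. Doxorubicin was the positive control, and IC₅₀ values were derived.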

SW-620 = experiment: Cytotoxicity against human SW620 cells after 3 days by MTT assay; format: functional, cell-based; settings: SW-620, 72 h; method in brief: as §1
BT-474 = experiment: Cytotoxicity against human BT474 cells after 3 days by MTT assay; format: functional, cell-based; settings: BT-474, 72 h; method in brief: as §1
HepG2 = experiment: Cytotoxicity against human HepG2 cells after 3 days by MTT assay; format: functional, cell-based; settings: HepG2, 72 h; method in brief: as §1
[2] = biological target: DNA topoisomerase 2-alpha (Homo sapiens) (UniProt P11388); experiment: Inhibition of human topoisomerase 2alpha-mediated relaxation of supercoiled pBR322 at 100 uM after 30 mins by electrophoresis analysis
NCI-H187 = experiment: Cytotoxicity against human NCI-H187 cells after 3 days by MTT assay; format: functional, cell-based; settings: NCI-H187, 72 h; method in brief: as §1
MCF7 = experiment: Cytotoxicity against human MCF7 cells after 3 days by MTT assay; format: functional, cell-based; settings: MCF7, 72 h; method in brief: as §1
KB = experiment: Cytotoxicity against human KB cells after 3 days by MTT assay; format: functional, cell-based; settings: 72 h; method in brief: as §1
[3] = Cytotoxicity against human KATO cells after 3 days by MTT assay; format: functional, cell-based; settings: 72 h; method in brief: as §1
Nucleic Acid [4] = experiment: Binding affinity to calf thymus DNA assessed as increase in melting temperature (reference value: 56.4 degC); format: nucleic-acid assay; settings: Bos taurus
Nucleic Acid [5] = experiment: Binding affinity to calf thymus DNA assessed as change in melting temperature; format: nucleic-acid assay; settings: Bos taurus
[6] = biological target: DNA topoisomerase 2-alpha (Homo sapiens) (UniProt P11388); experiment: Inhibition of human topoisomerase 2alpha-mediated relaxation of supercoiled pBR322 at 20 uM after 30 mins by electrophoresis analysis

Chain of DNA topoisomerase 2-alpha (Homo sapiens) (P11388 whole entry): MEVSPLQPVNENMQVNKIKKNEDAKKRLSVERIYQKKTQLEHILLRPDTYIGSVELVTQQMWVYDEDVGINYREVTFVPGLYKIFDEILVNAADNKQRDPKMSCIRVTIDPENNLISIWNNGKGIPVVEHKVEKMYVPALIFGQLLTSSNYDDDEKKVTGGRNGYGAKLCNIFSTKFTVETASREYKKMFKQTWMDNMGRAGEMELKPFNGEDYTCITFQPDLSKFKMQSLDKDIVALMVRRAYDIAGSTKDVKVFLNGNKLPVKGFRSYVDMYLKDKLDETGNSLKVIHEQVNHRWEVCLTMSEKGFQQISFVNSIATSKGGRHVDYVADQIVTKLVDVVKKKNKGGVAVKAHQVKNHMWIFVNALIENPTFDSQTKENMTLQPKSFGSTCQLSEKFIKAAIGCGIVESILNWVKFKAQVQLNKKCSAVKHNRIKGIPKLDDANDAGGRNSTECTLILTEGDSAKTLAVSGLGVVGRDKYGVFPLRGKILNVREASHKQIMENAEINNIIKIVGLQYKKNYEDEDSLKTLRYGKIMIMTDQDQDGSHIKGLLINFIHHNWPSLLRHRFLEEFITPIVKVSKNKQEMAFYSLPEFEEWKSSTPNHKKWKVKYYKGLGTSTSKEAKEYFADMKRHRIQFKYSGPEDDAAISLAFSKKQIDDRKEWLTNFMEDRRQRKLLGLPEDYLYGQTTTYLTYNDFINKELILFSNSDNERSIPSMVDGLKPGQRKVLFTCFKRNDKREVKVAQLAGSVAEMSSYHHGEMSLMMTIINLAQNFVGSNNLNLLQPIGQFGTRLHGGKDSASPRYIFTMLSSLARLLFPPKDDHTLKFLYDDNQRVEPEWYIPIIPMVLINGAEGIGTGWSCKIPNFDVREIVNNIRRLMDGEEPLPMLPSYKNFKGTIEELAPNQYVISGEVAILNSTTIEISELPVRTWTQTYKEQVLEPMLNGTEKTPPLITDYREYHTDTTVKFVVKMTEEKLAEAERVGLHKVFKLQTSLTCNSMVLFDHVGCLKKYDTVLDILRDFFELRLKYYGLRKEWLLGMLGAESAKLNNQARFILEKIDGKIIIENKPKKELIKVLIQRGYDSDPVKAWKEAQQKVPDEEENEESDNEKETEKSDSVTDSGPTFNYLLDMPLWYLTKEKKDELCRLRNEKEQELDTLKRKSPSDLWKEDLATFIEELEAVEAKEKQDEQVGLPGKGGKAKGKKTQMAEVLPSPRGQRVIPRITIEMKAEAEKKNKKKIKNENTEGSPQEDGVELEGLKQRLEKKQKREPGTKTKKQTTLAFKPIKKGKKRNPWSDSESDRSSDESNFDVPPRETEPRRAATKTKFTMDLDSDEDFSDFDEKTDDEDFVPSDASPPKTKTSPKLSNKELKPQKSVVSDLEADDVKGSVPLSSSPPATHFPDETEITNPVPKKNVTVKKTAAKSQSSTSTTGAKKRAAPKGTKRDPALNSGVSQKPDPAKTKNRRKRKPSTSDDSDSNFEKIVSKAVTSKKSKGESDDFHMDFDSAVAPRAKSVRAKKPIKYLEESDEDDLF

Row | inhibition [2] | Tm (Nucleic Acid [4]) | ΔTm (Nucleic Acid [5]) | inhibition [6] | Compound | IC50 [1] | IC50 (SW-620) | IC50 (BT-474) | IC50 (HepG2) | IC50 (NCI-H187) | IC50 (MCF7) | IC50 (KB) | IC50 [3]
1 | 72.1% | 57.3 °C |  |  | COc1cc(O)c2c(c1)O[C@@H]1COc3cc(OC)c(OC)cc3[C@]1(O)C2=O | > 100 µM | > 100 µM | > 100 µM | > 100 µM | 3.12 µM | 23.7 µM | 13.3 µM | > 100 µM
2 | 49.1% |  |  |  | COc1cc(OCC(O)CN(CCO)CCO)c2c(c1)O[C@@H]1COc3cc(OC)c(OC)cc3[C@]1(O)C2=O (stereo not given in full) | > 100 µM | > 100 µM | > 100 µM | > 100 µM | > 100 µM | > 100 µM | > 100 µM | > 100 µM
3 | 68.3% | 59.3 °C | 2 °C |  | COc1cc(OCC2CO2)c2c(c1)O[C@@H]1COc3cc(OC)c(OC)cc3[C@]1(O)C2=O (mixture of isomers) | 0.57 µM | 0.38 µM | 0.45 µM | 0.55 µM | 27.8 µM | 5.63 µM | 32.9 µM | 0.63 µM
4 | 58.3% |  |  |  | COc1cc(OCC(O)CCl)c2c(c1)O[C@@H]1COc3cc(OC)c(OC)cc3[C@]1(O)C2=O (mixture of isomers) | > 100 µM | 1.09 µM | 1.57 µM | 0.81 µM | 6.61 µM | 24.9 µM | 14.8 µM | 1.09 µM
5 | 38.8% |  |  |  | COc1cc(OCC(O)CO)c2c(c1)O[C@@H]1COc3cc(OC)c(OC)cc3[C@]1(O)C2=O (mixture of isomers) | > 100 µM | 8.04 µM | > 100 µM | > 100 µM | 13.9 µM | > 100 µM | 13.4 µM | > 100 µM
6 | 58.4% |  |  |  | COCC(O)COc1cc(OC)cc2c1C(=O)[C@@]1(O)c3cc(OC)c(OC)cc3OC[C@H]1O2 (mixture of isomers) | > 100 µM | > 100 µM | > 100 µM | > 100 µM | 11.7 µM | > 100 µM | 46.9 µM | > 100 µM
7 | 93.5% | 65.1 °C | 7.8 °C | 47.1% | COc1cc(OCC(O)CN2CCOCC2)c2c(c1)O[C@@H]1COc3cc(OC)c(OC)cc3[C@]1(O)C2=O (mixture of isomers) | 0.61 µM | 0.73 µM | 0.34 µM | 0.61 µM | 2.93 µM | 31.7 µM | 26.5 µM | > 100 µM
8 | 54.2% |  |  |  | COc1cc(OCC(O)CN2CCC(=O)CC2)c2c(c1)O[C@@H]1COc3cc(OC)c(OC)cc3[C@]1(O)C2=O (mixture of isomers) | > 100 µM | > 100 µM | > 100 µM | > 100 µM | > 100 µM | 48.6 µM | > 100 µM | > 100 µM

The next lines start with the compound.

Row | Compound | inhibition [2] | Tm (Nucleic Acid [4]) | ΔTm (Nucleic Acid [5]) | inhibition [6] | IC50 [1] | IC50 (SW-620) | IC50 (BT-474) | IC50 (HepG2) | IC50 (NCI-H187) | IC50 (MCF7) | IC50 (KB) | IC50 [3]
9 | COc1cc(OCC(O)CNCCN2CCOCC2)c2c(c1)O[C@@H]1COc3cc(OC)c(OC)cc3[C@]1(O)C2=O (mixture of isomers) | 77.1% | 66.1 °C | 8.8 °C |  | 40.2 µM | 0.54 µM | 0.45 µM | 0.56 µM | 4.7 µM | 36.8 µM | 26.3 µM | 1.94 µM
10 | COc1cc(OCC(O)CNCc2ccccc2)c2c(c1)O[C@@H]1COc3cc(OC)c(OC)cc3[C@]1(O)C2=O (mixture of isomers) | 81.7% | 68 °C | 10.7 °C |  | 31 µM | 0.59 µM | 0.62 µM | 0.72 µM | 35.5 µM | 34.6 µM | 32.3 µM | 0.67 µM
11 | COc1cc(OCC(O)CNCCc2ccccc2)c2c(c1)O[C@@H]1COc3cc(OC)c(OC)cc3[C@]1(O)C2=O (mixture of isomers) | 66.7% |  |  |  | > 100 µM | > 100 µM | > 100 µM | > 100 µM | 13.6 µM | 3.05 µM | 23.5 µM | > 100 µM
12 | COc1cc(OCC(O)CNCC(O)c2ccccc2)c2c(c1)O[C@@H]1COc3cc(OC)c(OC)cc3[C@]1(O)C2=O (mixture of isomers) | 60.4% |  |  |  | > 100 µM | > 100 µM | > 100 µM | > 100 µM | 22.1 µM |  | 46.4 µM | > 100 µM
13 | COc1cccc2c1C(=O)c1c(O)c3c(c(O)c1C2=O)C[C@@](O)(C(=O)CO)C[C@@H]3O[C@H]1C[C@H](N)[C@H](O)[C@H](C)O1 [DOXORUBICIN] | 72.1% |  |  |  | 0.83 µM | 0.23 µM | 0.07 µM | 0.26 µM | 0.03 µM |  | 2.01 µM | 0.33 µM
